Here are results for four molecules from ChEMBL document CHEMBL1145051, “Synthesis and biological evaluation of 3-alkoxy analogues of flavone-8-acetic acid” (J Med Chem, 2003).

In one test the test system is C13. Description: cDirect cytotoxicity against the selected tumor cell line c13* was determined especially on ovarian adenocarcinoma derived cells. Format: functional, cell-based. To be noted: Homo sapiens.
For `COc1ccc(-c2oc3c(CC(=O)O)cccc3c(=O)c2OC)cc1`, the IC50 (usually the concentration at which inhibition is half-maximal) was found to be 548 µM.

The subject of a further test is C13. As to the kind of experiment: Direct cytotoxicity against the selected tumor cell line c13* was determined especially on ovarian adenocarcinoma derived cells. To be noted: Homo sapiens. Format: functional, cell-based.
Turning to `COc1c(-c2ccc(C)cc2)oc2c(CC(=O)O)cccc2c1=O`, the IC50 was found to be 806 µM.
Regarding `COc1c(-c2ccccc2C)oc2c(CC(=O)O)cccc2c1=O`, the IC50 turned out to be 524 µM.
Take `COc1c(-c2ccccc2)oc2c(CC(=O)O)cccc2c1=O`: the IC50 stood at 757 µM.

The subject of another test is LoVo. Description: In vitro cytotoxicity against the selected tumor cell line LoVoS arising from human colon adenocarcinoma was determined; not detected. It is filed as functional, cell-based.
Conditions: not given
Turning to `COc1c(-c2ccccc2C)oc2c(CC(=O)O)cccc2c1=O`, the IC50 entry is “not detected”.

Test system in a further test: not listed separately
Description: Potency ratio was determined against macrophages. It is filed as functional.
Conditions: not given
The procedure, abridged: (§1)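 Ratio of reference IC50 (FAA or DMXAA) to analogue IC50 in the effector-cell coculture assay: mouse peritoneal macrophages or adherent human PBMC pretreated 24 h with drug, then C13* target cells added for 24 h, lysis by MTT. IC50 and ratios by Litchfield–Wilcoxon; three experiments in triplicate.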
Consider `COc1ccc(-c2oc3c(CC(=O)O)cccc3c(=O)c2OC)cc1`, for which the Potency ratio was found to be 1.3.

Test system in another test: not listed separately
As to the kind of experiment: Potency ratio was determined against murine macrophages versus FAA (Flavone acetic acid). It is filed as functional.
Conditions: not given
In outline: as §1
For `COc1ccc(-c2oc3c(CC(=O)O)cccc3c(=O)c2OC)cc1`, the Potency ratio is recorded as 1.2.
Turning to `COc1c(-c2ccc(C)cc2)oc2c(CC(=O)O)cccc2c1=O`, the Potency ratio is recorded as 1.7.
For `COc1c(-c2ccccc2C)oc2c(CC(=O)O)cccc2c1=O`, the Potency ratio is listed as 1.1.

Test system in a further test: not listed separately
As to the kind of experiment: Indirect antitumor effect was measured as cytotoxicity against human monocytes; not detected.
Conditions: not given
It is filed as functional. In outline: (§2)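 Adherent human PBMC (Ficoll isolation, 2 h adherence, washed) pretreated 24 h with 25, 50, 100 μM in RPMI 1640/5% FCS, triplicate wells. Medium removed, C13* cells (2 × 10^3/well) cocultured 24 h, read by MTT. Three experiments; IC50 by Litchfield–Wilcoxon.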
In the case of `COc1c(-c2ccc(C)cc2)oc2c(CC(=O)O)cccc2c1=O`, the IC50 result was “not detected”.

Another test concerns 2008. Description: Direct cytotoxicity against the selected tumor cell line 2008 was determined especially on ovarian adenocarcinoma derived cells. It is filed as functional, cell-based. To be noted: Homo sapiens.
The molecule `COc1ccc(-c2oc3c(CC(=O)O)cccc3c(=O)c2OC)cc1` gave an IC50 of 625 µM.

Test system in a further test: not listed separately
Description: Potency ratio was determined against macrophages; more potent. Format: functional.
Conditions: not given
In outline:
as §1
As to `COc1c(-c2ccccc2C)oc2c(CC(=O)O)cccc2c1=O`, the Potency ratio stood at 1.9.

Test system in the next test: not listed separately
Description: Potency ratio was determined against human monocytes versus DMXAA (Dimethylxanthenone-4-acetic acid). It is filed as functional.
Conditions: not given
The procedure, abridged: as §1
On to `COc1ccc(-c2oc3c(CC(=O)O)cccc3c(=O)c2OC)cc1`, for which the Potency ratio turned out to be 0.7.
On the same count and under the same terms, with `COc1c(-c2ccccc2C)oc2c(CC(=O)O)cccc2c1=O` the figure was 1.

Test system in another test: not listed separately
As to the kind of experiment: Potency ratio was determined against LoVoS versus FAA (Flavone acetic acid). Format: functional.
Conditions: not given
In outline:
(§3)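 Ratio IC50(FAA)/IC50(analogue) from direct 24 h MTT cytotoxicity on the named line (LoVo S, LoVo R, 2008 or C13*), concentrations up to 500 μM. IC50 values and 95% confidence limits by Litchfield–Wilcoxon method; three experiments in triplicate.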
With `COc1ccc(-c2oc3c(CC(=O)O)cccc3c(=O)c2OC)cc1`, the Potency ratio came to 0.9.
Same read-out and setting: with `COc1c(-c2ccc(C)cc2)oc2c(CC(=O)O)cccc2c1=O` the figure was 0.9; with `COc1c(-c2ccccc2)oc2c(CC(=O)O)cccc2c1=O`, 0.8.

Test system in another test: not listed separately
Description: Potency ratio was determined against C13 cell line versus FAA (Flavone acetic acid); less potent. Format: functional.
Conditions: not given
The procedure, abridged: as §3
On to `COc1ccc(-c2oc3c(CC(=O)O)cccc3c(=O)c2OC)cc1`, for which the Potency ratio is 0.4.
Consider `COc1c(-c2ccc(C)cc2)oc2c(CC(=O)O)cccc2c1=O`, for which the Potency ratio came to 0.3.
On to `COc1c(-c2ccccc2C)oc2c(CC(=O)O)cccc2c1=O`, for which the Potency ratio is listed as 0.4.
Same read-out and setting: to `COc1c(-c2ccccc2)oc2c(CC(=O)O)cccc2c1=O` belongs 0.3.

A further test is filed under the species Mus musculus. As to the kind of experiment: Indirect antitumor effect was measured as cytotoxicity with murine macrophages pretreated with compounds. It is filed as functional.
Conditions: not given
The procedure, abridged:
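Resident mouse peritoneal macrophages (heparinised PBS lavage, 2 h adherence) plated at 1 × 10^4 cells/well with a range of drug concentrations, triplicate wells, 24 h. Medium removed, C13* cells (2 × 10^3/well) added, cocultured 24 h. Lysis by MTT; specific cytotoxicity = [OD(macrophages+C13*) − OD(macrophages)]/OD(C13*). Three experiments; IC50 by Litchfield–Wilcoxon.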
`COc1ccc(-c2oc3c(CC(=O)O)cccc3c(=O)c2OC)cc1`: the IC50 was determined as 238 µM.
As for `COc1c(-c2ccc(C)cc2)oc2c(CC(=O)O)cccc2c1=O`, the IC50 turned out to be 164 µM.
With `COc1c(-c2ccccc2C)oc2c(CC(=O)O)cccc2c1=O`, the IC50 came out at 248 µM.

Test system in a further test: not listed separately
Description: Indirect antitumor effect was measured as cytotoxicity with human monocytes pretreated with compounds. Format: functional.
Conditions: not given
In outline: as §2
For `COc1ccc(-c2oc3c(CC(=O)O)cccc3c(=O)c2OC)cc1`, the IC50 came out at 181 µM.
`COc1c(-c2ccccc2C)oc2c(CC(=O)O)cccc2c1=O`: the IC50 is 127 µM.

The test system of another test is 2008. As to the kind of experiment: Direct cytotoxicity against the selected tumor cell line 2008 was determined especially on ovarian adenocarcinoma derived cells; not detected. Format: functional, cell-based, Homo sapiens.
Conditions: not given
As for `COc1c(-c2ccc(C)cc2)oc2c(CC(=O)O)cccc2c1=O`, the IC50 entry is “not detected”.
For the molecule `COc1c(-c2ccccc2C)oc2c(CC(=O)O)cccc2c1=O`, the IC50 result is recorded as “not detected”.
Still for that read-out and setting: to `COc1c(-c2ccccc2)oc2c(CC(=O)O)cccc2c1=O` belongs “not detected”.

Test system in a further test: not listed separately
Description: Potency ratio was determined against 2008 cell line versus FAA (Flavone acetic acid); less potent. Format: functional.
Conditions: not given
The procedure, abridged: as §3
On to `COc1ccc(-c2oc3c(CC(=O)O)cccc3c(=O)c2OC)cc1`, for which the Potency ratio is recorded as 0.7.

The test system of the next test is LoVo. As to the kind of experiment: In vitro cytotoxicity against the selected tumor cell line LoVoS arising from human colon adenocarcinoma was determined. Format: functional, cell-based.
Conditions: not given
Consider `COc1ccc(-c2oc3c(CC(=O)O)cccc3c(=O)c2OC)cc1`, for which inhibition was half-maximal at 601 µM (IC50).
The same measure, in the same setting: to `COc1c(-c2ccc(C)cc2)oc2c(CC(=O)O)cccc2c1=O` belongs 632 µM.
Still for that read-out and setting: with `COc1c(-c2ccccc2)oc2c(CC(=O)O)cccc2c1=O` the figure was 719 µM.

Test system in a further test: not listed separately
As to the kind of experiment: Potency ratio was determined against LoVoR versus FAA (Flavone acetic acid). It is filed as functional.
Conditions: not given
In outline:
as §3
In the case of `COc1c(-c2ccc(C)cc2)oc2c(CC(=O)O)cccc2c1=O`, the Potency ratio is 0.7.

The test system of the next test is LoVo. Description: In vitro cytotoxicity against the selected tumor cell line LoVoR arising from human colon adenocarcinoma was determined. It is filed as functional, cell-based.
Conditions: not given
`COc1ccc(-c2oc3c(CC(=O)O)cccc3c(=O)c2OC)cc1` came in with an IC50 of 556 µM.
`COc1c(-c2ccc(C)cc2)oc2c(CC(=O)O)cccc2c1=O` gave an IC50 of 570 µM.
The molecule `COc1c(-c2ccccc2)oc2c(CC(=O)O)cccc2c1=O` came in with an IC50 of 627 µM.

Test system in the next test: not listed separately
As to the kind of experiment: Potency ratio was determined against LoVoR versus FAA (Flavone acetic acid); less potent. Format: functional.
Conditions: not given
In outline:
as §3
Turning to `COc1ccc(-c2oc3c(CC(=O)O)cccc3c(=O)c2OC)cc1`, the Potency ratio is 0.7.
Consider `COc1c(-c2ccccc2)oc2c(CC(=O)O)cccc2c1=O`, for which the Potency ratio amounted to 0.6.
